# Source: ChEMBL document CHEMBL1138431, “Synthesis and cytotoxic activities of 4,5-diarylisoxazoles” (Bioorg Med Chem Lett, 2007)
# pIC50: −log10 of the molar value.
# What was measured:
# HeLa = assay: Cytotoxicity against human HeLa cells; format: functional, cell-based
# How it was run: (§1)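 Cells were grown under previously described culture conditions and tested in an MTT colorimetric assay.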
# HepG2 [1] = assay: Cytotoxicity against human HepG2 cells; format: functional, cell-based; how it was run: as §1
# [2] = Cytotoxicity against human […] cells; format: functional, cell-based; how it was run: as §1
# HepG2 [3] = assay: Cell cycle arrest in human HepG2 cells assessed as accumulation at S phase at 10 nM after 24 hrs relative to control
# HepG2 [4] = assay: Cell cycle arrest in human HepG2 cells assessed as accumulation at G2/M phase at 10 nM after 24 hrs relative to control
# HepG2 [5] = assay: Cell cycle arrest in human HepG2 cells assessed as accumulation at G0/G1 phase at 10 nM after 24 hrs relative to control
SMILES,pIC50 (HeLa),pIC50 (HepG2 [1]),pIC50 [2],Activity (HepG2 [3]) [%],Activity (HepG2 [4]) [%],Activity (HepG2 [5]) [%]
COc1ccc(-c2cnoc2-c2cc(OC)c(OC)c(OC)c2)cc1N,10.66,10.19,9.87,27.4,69.8,2.81
COc1ccc(/C=C\c2cc(OC)c(OC)c(OC)c2)cc1O [COMBRETASTATIN A4],8.56,9.85,11.00,19,79.3,1.68
